Experiment [1] addresses T1, Human immunodeficiency virus type 1 reverse transcriptase (Human immunodeficiency virus 1, UniProt Q72547). Nature of the experiment: Inhibition of HIV1 reverse transcriptase p66/p51 polymerase using PPT57 DNA/Cy5-labeled PPT24 as template/primer preincubated for 10 mins followed by dNTP addition measured after 5 mins by bromophenol blue staining based phosphor imaging analysis. The method in brief:
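Gel-based DNA synthesis: PPT57 DNA template (3-fold molar excess) heat-annealed to 50 nM 5'-Cy5-labeled PPT24 primer; 200 nM RT in 50 mM Tris-HCl pH 7.8, 50 mM NaCl, 6 mM MgCl2. Started with 0.5 mM each dNTP, 5 min, 12% denaturing gel.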

For experiment [2], the target named is Human immunodeficiency virus type 1 reverse transcriptase (Human immunodeficiency virus 1) (UniProt Q72547). Nature of the experiment: Inhibition of HIV1 reverse transcriptase p66/p51 assessed as freezing of template-primer-enzyme complex at pretranslocated stage at 100 uM using 5'-radiolabeled PBS36c DNA/5'-TTCTGACTAAAAGGGTCTGAGGGAT-3 as template/primer preincubated for 10 mins followed by Fe2+ addition by site-specific foot printing assay. The method in brief: (§1)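 Fe2+ chemical footprinting: 50 nM 5'-radiolabeled PBS36c DNA template annealed to 150 nM primer, incubated with 750 nM HIV-1 RT in 120 mM sodium cacodylate (pH 7), 20 mM NaCl, 6 mM MgCl2. Compound added at fixed or increasing concentrations, 10 min preincubation at 37 °C. Screening at fixed concentration, 10 µM or 100 µM depending on compound.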

Experiment [3] deals with T1, Human immunodeficiency virus type 1 reverse transcriptase. Nature of the experiment: Inhibition of HIV1 reverse transcriptase p66/p51 RNase H preincubated for 10 mins followed by PBS-22dpol/radiolabeled PBS-14r8d addition measured after 5 mins. The method in brief:
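Inhibitors titrated up to 250 µM (≤5% final DMSO), 10 min preincubation at 37 °C before reaction start.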

Experiment [4] deals with Human immunodeficiency virus type 1 reverse transcriptase (Human immunodeficiency virus 1) (UniProt Q72547). Nature of the experiment: Inhibition of HIV1 reverse transcriptase p66/p51 assessed as freezing of template-primer-enzyme complex at […] stage at 10 uM using 5'-radiolabeled PBS36c DNA/5'-TTCTGACTAAAAGGGTCTGAGGGAT-3 as template/primer preincubated for 10 mins followed by Fe2+ addition by site-specific foot printing assay. The essentials:
as §1

For experiment [5], the target named is T1, Human immunodeficiency virus type 1 reverse transcriptase. Nature of the experiment: Inhibition of HIV1 reverse transcriptase p66/p51. The essentials:
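Gel-based DNA synthesis: PPT57 DNA template (3-fold molar excess) heat-annealed to 50 nM 5'-Cy5-labeled PPT24 primer; 200 nM RT in 50 mM Tris-HCl pH 7.8, 50 mM NaCl, 6 mM MgCl2. Inhibitor titrated up to 250 µM (≤5% final DMSO), 10 min preincubation at 37 °C. Started with 0.5 mM each dNTP, 5 min, 12% denaturing gel. IC50 from variable-slope curve fit, ≥3 independent determinations.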

The target of experiment [6] is Human immunodeficiency virus type 1 reverse transcriptase (Human immunodeficiency virus 1) (UniProt Q72547). Nature of the experiment: Inhibition of HIV1 reverse transcriptase p66/p51 assessed as freezing of template-primer-enzyme complex at pretranslocated stage using 5'-radiolabeled PBS36c DNA/5'-TTCTGACTAAAAGGGTCTGAGGGAT-3 as template/primer preincubated for 10 mins followed by Fe2+ addition by site-specific foot printing assay. The method in brief:
as §1

The target is the same in experiment [7]. Nature of the experiment: Ratio of IC50 for HIV1 reverse transcriptase p66/p51 RNase H to IC50 for HIV1 reverse transcriptase p66/p51 polymerase.
Experiment [8] deals with Human immunodeficiency virus type 1 reverse transcriptase (Human immunodeficiency virus 1, UniProt Q72547, K65R). Nature of the experiment: Inhibition of HIV1 reverse transcriptase p66/p51 polymerase K65R mutant using PPT57 DNA/Cy5-labeled PPT24 as template/primer preincubated for 10 mins followed by dNTP addition measured after 5 mins by bromophenol blue staining based phosphor imaging analysis. The essentials: (§2)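 Template/primer: Cy5-labelled PPT24 primer (50 nM) heat-annealed to a 3-fold molar excess of PPT57 DNA template. Incubated with 200 nM RT in 50 mM Tris-HCl pH 7.8, 50 mM NaCl, 6 mM MgCl2. Inhibitor titrated up to […], with at most 5% final DMSO. Pre-incubated 10 min at 37 °C. Started with 0.5 mM each dNTP, run 5 min, stopped with formamide dye. Products resolved on 12% denaturing PAGE and imaged. Normalized data fitted to a variable-slope log[inhibitor]–response curve to give IC50.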

Experiment [9] addresses Human immunodeficiency virus type 1 reverse transcriptase (Human immunodeficiency virus 1, UniProt Q72547, E89K). Nature of the experiment: Inhibition of HIV1 reverse transcriptase p66/p51 polymerase E89K mutant using PPT57 DNA/Cy5-labeled PPT24 as template/primer preincubated for 10 mins followed by dNTP addition measured after 5 mins by bromophenol blue staining based phosphor imaging analysis. The essentials:
as §2

Experiment [10] addresses Human immunodeficiency virus type 1 reverse transcriptase (Human immunodeficiency virus 1, UniProt Q72547, M184V). Nature of the experiment: Inhibition of HIV1 reverse transcriptase p66/p51 polymerase M184V mutant using PPT57 DNA/Cy5-labeled PPT24 as template/primer preincubated for 10 mins followed by dNTP addition measured after 5 mins by bromophenol blue staining based phosphor imaging analysis. The method in brief:
as §2

Experiment [11] deals with Human immunodeficiency virus 1. Nature of the experiment: Ratio of IC50 for HIV1 reverse transcriptase p66/p51 polymerase K65R mutant to IC50 for HIV1 reverse transcriptase p66/p51 polymerase wild type.
Experiment [12] deals with Human immunodeficiency virus 1. Nature of the experiment: Ratio of IC50 for HIV1 reverse transcriptase p66/p51 polymerase M184V mutant to IC50 for HIV1 reverse transcriptase p66/p51 polymerase wild type.
Experiment [13] has as its system Human immunodeficiency virus 1. Nature of the experiment: Ratio of IC50 for HIV1 reverse transcriptase p66/p51 polymerase E89K mutant to IC50 for HIV1 reverse transcriptase p66/p51 polymerase wild type.

Activity calls are given as the source filed them. The rule behind the calls is not given here.

In general, IC50 refers to the point on the concentration scale where inhibition reaches its midpoint. High values mean a need for much substance, low ones inhibition by little substance.

`O=C(O)c1nc(CNc2ncnc3ncccc23)nc(O)c1O` came in with an IC50 in [1] of 65 µM.
On to `COc1ccc(-c2cnc3ncnc(NCc4nc(O)c(O)c(C(=O)O)n4)c3c2)cc1`, for which the values for the IC50 in experiment [1] and in experiment [3] were 25 µM and 1.5 µM, respectively. The “Active/not active call for freezing the pre-translocated complex” value in experiment [2] was “inactive”.
`Cc1ccc(-c2nc(O)c(O)c(C(=O)O)n2)cc1`: the IC50 in experiment [1] was determined as 6.3 µM.
Take `O=C(O)c1nc(CNc2ncnc3ncc(Br)cc23)nc(O)c1O`: inhibition in experiment [1] was half-maximal at 49 µM (IC50). For the same compound, in experiment [2], the “Active/not active call for freezing the pre-translocated complex” value was “inactive”.
`O=C(O)c1nc(-c2ccc(Cl)cc2)[nH]c(=O)c1O`: the IC50 in experiment [1] was 4.5 µM.
With `COC(=O)c1nc(-c2ccc(C)c(Br)c2)nc(O)c1O`, the IC50 in experiment [1] is > 100 µM.
`Cn1c2ccccc2c2c1cc(C#N)c(=O)n2-c1ccc([N+](=O)[O-])cc1`: the inhibition result in experiment [4] is “Active”.
For the compound `O=P(O)(O)C(Nc1cccc(Br)c1)P(=O)(O)O`, the “Active/not active call for freezing the pre-translocated complex” value in experiment [2] was “Active”.
With `Nc1ncnc2c1ncn2Cc1nc(O)c(O)c(C(=O)O)n1`, the IC50 in [1] was > 100 µM.
Consider `O=C(Nc1ccc(-c2cccc(NC(P(=O)(O)O)P(=O)(O)O)c2)cc1)C1CC1`, for which the “Active/not active call for freezing the pre-translocated complex” value in [2] is “inactive”. The figures for the IC50 in [5] and in [3] were > 50 µM and 0.8 µM, respectively.
In [1], `O=C(O)c1nc(-c2cccc(Cl)c2)nc(O)c1O` registered an IC50 of 18 µM. That is a double-digit micromolar value.
Take `CSc1nc2ncnc(NCc3nc(O)c(O)c(C(=O)O)n3)c2cc1Br`: in [1], the IC50 was > 100 µM.
In experiment [1], `O=C(O)c1nc(Cc2ccc(Cl)cc2)nc(O)c1O` displayed an IC50 of 97 µM.
Regarding `O=C(O)c1nc(-c2cccs2)nc(O)c1O`, half-maximal inhibition in experiment [1] (IC50) was put at 46 µM.
Same read-out and setting: then `CC(C)c1ccc(-c2nc(O)c(O)c(C(=O)O)n2)cc1`, with 22 µM; and `O=C(O)c1nc(-c2ccc(Br)cc2)nc(O)c1O`, with 2.8 µM.
Take `O=C(O)c1nc(-c2cc(C(F)(F)F)cc(C(F)(F)F)c2)nc(O)c1O`: inhibition in [1] was half-maximal at 20 µM (IC50). The “Active/not active call for freezing the pre-translocated complex” value in [2] is “inactive”.
For the compound `O=C(O)c1nc(-c2ccccc2)nc(O)c1O`, the half-maximal inhibitory concentration (IC50) in [1] was > 100 µM.
Compound `Nc1ncnc2c1ncn2CCc1nc(O)c(O)c(C(=O)O)n1` gave an IC50 in experiment [1] of 41 µM. This lies in the double-digit micromolar range.
Regarding `Cc1ccc(-c2nc(O)c(O)c(C(=O)O)n2)cc1Cl`, the IC50 in experiment [1] came out at 1.6 µM; in experiment [3] it was 25 µM. In addition, the inhibition entry in [6] was “Dose-dependent effect”. For the same compound, in experiment [7], the Ratio IC50 was > 10.
`O=C(O)c1nc(-c2cccc(Br)c2)nc(O)c1O` yielded an IC50 in [1] of 14 µM. Also, the “Active/not active call for freezing the pre-translocated complex” value in experiment [2] is “Active”.
For `Cc1noc(C)c1-c1ccc(-c2nc(O)c(O)c(C(=O)O)n2)cc1`, the IC50 in experiment [1] was > 100 µM.
Consider `CNC(=O)c1nc(-c2ccc(C)c(Br)c2)nc(O)c1O`, for which the concentration for half-maximal inhibition (IC50) in [1] is > 100 µM.
Same read-out and setting: then `Cc1cccc(-c2nc(O)c(O)c(C(=O)O)n2)c1`, with 49 µM.
As to `Cc1ccc(-c2nc(O)c(O)c(C(=O)O)n2)cc1Br`, the IC50 in experiment [1] was 1.4 to 1.74 µM; in [3] it was 23 µM; in experiment [8] it was 1.13 µM; in experiment [9], 4.63 µM; in [10] it was 2.79 µM. Besides, in experiment [6], the inhibition result was “Dose-dependent effect”. Moreover, the Ratio IC50 in experiment [7] was > 10; in experiment [11] it was < 2; in experiment [12], < 2; in experiment [13], 2.7.
For the compound `O=C(O)c1nc(-c2cccc(-c3ccc(F)c(F)c3)c2)nc(O)c1O`, in experiment [1], the IC50 was > 100 µM.
As to `COc1ccc(-c2cc3c(NCc4nc(O)c(O)c(C(=O)O)n4)ncnc3nc2SC)cc1`, the IC50 in [1] is 62 µM; in experiment [3] it was 2 µM.

The values are drawn from ChEMBL document CHEMBL4219091, “Pharmacophore requirements for HIV-1 reverse transcriptase inhibitors that selectively "Freeze" the pre-translocated complex during the polymerization catalytic cycle” (Bioorg Med Chem, 2018).
